This is a sample that favours compounds with a hit; in the whole collection about 2.6% have one here.
Vif imaging: HIV Vif self-association inhibitors, primary screen, imaging, HEK293T, single point; actives 0.35% (n = 340,000); inhibition, % at 7.49 µM; HEK293T cells, Vif self-association by quenched fluorescence, 24 h; in the data active means inhibition above about 50%, passing the limit was not always enough; inconclusive means no clear call, values can overlap the other calls; inactive means below about 31%
MITF TRPM1 HTS: activators of MITF-driven TRPM1 promoter reporter, primary screen, cell-based, SK-MEL-5, luciferase, single point. SK-MEL-5 TRPM1-promoter luciferase, 24 h; % of positive control, neutral wells = 0. activation, % at 12.5 µM. actives 0.75% (n = 300,000). AID 588334, 2011;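 active means mean activation of at least 80% with every replicate also reaching 80%; inconclusive means mean reaches 80% but some replicate falls short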;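 further: 0% = neutral control wells and 100% = parthenolide positive control wells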
Wnt bcat act: Wnt/beta-catenin pathway activators, primary screen, cell-based, plate reader, single point | Wnt/beta-catenin reporter cell assay, activator | activation, % at 9.35 µM | actives 1.2% (n = 300,000) | AID 743398, 2014; in the data active means activation above about 30%, passing the limit was not always enough; inconclusive means no clear call, values can overlap the other calls;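 further: 0% = neutral control wells and 100% = positive control wells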
esBAF inh: Bmi1 luciferase reporter increase in mESCs, primary screen, esBAF inhibitor project, mouse ES cells, Bmi1 luciferase knock-in, single point; 24 h; 100% = twice the neutral-well signal; AID 602393, 2012; actives 2% (n = 350,000); reporter increase, % at 12.5 µM; in the data active means activation above about 40%; inconclusive means no clear call, values can overlap the other calls;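 further: 0% = median of the plate's neutral control wells and 100% = double that signal; a rise in the Bmi1 reporter signal indicates esBAF inhibition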
XiGFP reactiv: activators of inactive X chromosome reactivation, primary screen, imaging, XiGFP fibroblasts, GFP high-content imaging, set 2 | XiGFP mouse fibroblasts, % GFP-positive cells imaging, 3 d; cells co-treated with 5-aza-dC sensitizer; scaled so ellipticine positive control = 100% | activation, % at 7.58 µM | actives 0.055% (n = 360,000) | AID 743238, 2013;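 active means mean normalized replicate activation at least 10% and every replicate at or above 10%; inconclusive means only one of the two criteria met; inactive means mean below 10% and not all replicates reach 10%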;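 further: 0% = median of on-plate neutral control wells and 100% = ellipticine 6 µM median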
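Material: XiGFP fibroblasts, SV40-immortalized. Buffer or medium: DMEM plus 5-aza-dC sensitizer. Compound: single concentration per compound, delivered by pin transfer. Times: 3 days compound exposure. Controls: ellipticine 6 µM.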
* = called active by the depositor.

Results for CC(C)(C)C(=O)/C=c1\s/c(=C\c2ccc(-c3ccc([N+](=O)[O-])cc3)o2)c(=O)n1CC(=O)NC(N)=O ?
MITF TRPM1 HTS: -1.0; Wnt bcat act: -0.7; esBAF inh: -11.7; XiGFP reactiv: 109.9*

How did Cc1ccsc1C(=O)OCC(=O)NC1CCCCC1 do in these assays?
Vif imaging: -10.0; Wnt bcat act: 11.8; esBAF inh: 62.9*; XiGFP reactiv: 0.0

What do the screens show for `Cc1cc(O)c(C(=O)/C=C/c2ccccc2)c(=O)o1`?
Vif imaging: 0.9; MITF TRPM1 HTS: -5.6; Wnt bcat act: 11.8; esBAF inh: 26.6; XiGFP reactiv: 0.0

How did CCC(=O)Nc1c(C(=O)Nc2cccc(OC)c2)oc2ccccc12 do in these assays?
Vif imaging: 4.4; MITF TRPM1 HTS: 74.0; esBAF inh: 42.7*

What do the screens show for `O=C(CC1CCCC1)Nc1nc2ccccc2[nH]1`?
Vif imaging: 12.7; Wnt bcat act: 39.7*; esBAF inh: 62.3*

What do the screens show for `O=C(Nc1ccc2c(c1)CCC2)c1cccc(OC(F)F)c1`?
Vif imaging: 18.1; Wnt bcat act: 64.9*; esBAF inh: inconclusive; XiGFP reactiv: 0.8

What do the screens show for `O=S(=O)(N[C@H]1CC[C@@H](CCn2cc(-c3ccccn3)nn2)O[C@@H]1CO)c1cccc(F)c1`?
esBAF inh: 0.5; XiGFP reactiv: -0.6

How did CCn1c(SCc2nc3ccccc3s2)nnc1-c1ccccc1 do in these assays?
Vif imaging: -0.3; MITF TRPM1 HTS: 6.4; esBAF inh: 45.7*

What do the screens show for `CC(=O)Nc1ccc(NC(=O)N2CCOCC2)cc1`?
Vif imaging: -2.1; Wnt bcat act: -0.7; esBAF inh: -1.0; XiGFP reactiv: 1.2

What do the screens show for `CO[C@H]1CN(C)C(=O)c2cc(NC(=O)c3ccccc3)ccc2OC[C@@H](C)N(CC2CC2)C[C@@H]1C`?
esBAF inh: 2.0; XiGFP reactiv: -0.1

Results for Cc1ccc(C(=O)CC(=O)c2ccccc2C)c(O)c1 ?
Vif imaging: -4.2; MITF TRPM1 HTS: -9.1; Wnt bcat act: 11.9; esBAF inh: 62.2*; XiGFP reactiv: 0.1

Results for COc1ccc(S(=O)(=O)Nc2ccc3c(c2)CC(=O)N([C@@H](C)CO)C[C@@H](C)[C@H](CN(C)Cc2ccc(C(=O)Nc4ccccc4N)cc2)O3)cc1 ?
esBAF inh: -7.3; XiGFP reactiv: 0.0

How did O=C(Cc1ccccc1)N[C@H]1CC[C@@H](CC(=O)N2CCCCC2)O[C@@H]1CO do in these assays?
esBAF inh: -1.2; XiGFP reactiv: -0.2

What do the screens show for `O=C(COc1ccc(Br)cc1Cl)NC(=O)NC1CCCC1`?
Vif imaging: -4.6; MITF TRPM1 HTS: 93.3*; Wnt bcat act: 38.5*; esBAF inh: 51.5*; XiGFP reactiv: 0.0

What do the screens show for `COc1ccc2c3c(n(C)c2c1)[C@@H](CO)N(C(=O)CN(C)C)CC31CN(C(=O)NC(C)C)C1`?
XiGFP reactiv: 0.2

Results for CC(C)(C)C(=O)CSc1nnc(Nc2ccccc2)s1 ?
Vif imaging: -0.7; MITF TRPM1 HTS: 68.1; Wnt bcat act: 26.7; esBAF inh: 74.0*; XiGFP reactiv: 0.0

How did COc1ccc(C2=NN(c3ccccc3)C(c3ccc(OC)c(OC)c3)C2)cc1 (stereo not drawn) do in these assays?
Vif imaging: -3.2; MITF TRPM1 HTS: 84.3*; Wnt bcat act: 5.1; esBAF inh: 46.5*; XiGFP reactiv: 0.7

How did O=C(Nc1nc(-c2cccs2)cs1)C1=COCCO1 do in these assays?
Vif imaging: -2.0; MITF TRPM1 HTS: 62.5; Wnt bcat act: -6.6; XiGFP reactiv: 0.1

Results for Cc1cccnc1Nc1nc(-c2ccc(O)c(O)c2)cs1 ?
Vif imaging: 41.6; MITF TRPM1 HTS: 45.1; Wnt bcat act: 14.6; esBAF inh: -12.9

What do the screens show for `O=C(/C=C/c1ccc2c(c1)OCO2)Nc1nc2ccc(F)cc2s1`?
Vif imaging: -1.0; MITF TRPM1 HTS: 87.3*; Wnt bcat act: 33.7*; esBAF inh: 56.3*; XiGFP reactiv: 0.3

How did Cc1noc(C)c1S(=O)(=O)Nc1ccc2c(c1)C(=O)N([C@H](C)CO)C[C@@H](C)[C@H](CN(C)C(=O)Nc1ccc(C(F)(F)F)cc1)O2 do in these assays?
esBAF inh: 4.6; XiGFP reactiv: 0.0

Results for Cc1noc(C)c1S(=O)(=O)Nc1ccc2c(c1)CC(=O)N([C@H](C)CO)C[C@H](C)[C@@H](CN(C)S(=O)(=O)c1ccc(Cl)cc1)O2 ?
esBAF inh: -2.6; XiGFP reactiv: 0.1

How did CC1CCCC(NC(=O)c2ccc3c(c2)OCCO3)C1C (stereo not drawn) do in these assays?
Vif imaging: -5.1; MITF TRPM1 HTS: 70.6; Wnt bcat act: 34.8*; esBAF inh: inconclusive; XiGFP reactiv: 0.2

What do the screens show for `CC(C)n1nnnc1SCC(=O)c1ccc2c(c1)OCCO2`?
MITF TRPM1 HTS: 77.3; Wnt bcat act: 29.5; esBAF inh: 46.7*

How did Cc1sc(NC(=O)c2ccc(Br)s2)c(C(N)=O)c1C do in these assays?
MITF TRPM1 HTS: 26.1; esBAF inh: inconclusive

Results for Nc1nc(Cl)nc2ccc(Br)cc12 ?
Vif imaging: -4.7; MITF TRPM1 HTS: -4.1; XiGFP reactiv: 0.0

Results for CNC[C@@H]1OCCCC[C@@H](C)Oc2ccc(NS(C)(=O)=O)cc2C(=O)N([C@H](C)CO)C[C@H]1C ?
esBAF inh: -6.7; XiGFP reactiv: -1.1

What do the screens show for `Cc1nnc(NC(=O)CSc2nnc(NC(=O)C(C)(C)C)s2)s1`?
Vif imaging: 75.4*; MITF TRPM1 HTS: 9.8; Wnt bcat act: -1.5; esBAF inh: 6.6; XiGFP reactiv: 0.0

What do the screens show for `O=C(c1ccncc1)N1CC2(C1)[C@@H](c1ccccc1)[C@H](CO)N2C(=O)CC1CC1`?
XiGFP reactiv: 0.0

How did O=C(NCCc1ccccc1)c1c(O)c2ccccc2[nH]c1=O do in these assays?
Vif imaging: 5.0; MITF TRPM1 HTS: 38.3; Wnt bcat act: 4.6; esBAF inh: 50.2*; XiGFP reactiv: 0.0

How did CCCNC(=O)Nc1ccc2c(c1)C(=O)N(C)C[C@H](OC)[C@H](C)CN(C(=O)C1CCOCC1)[C@@H](C)CO2 do in these assays?
esBAF inh: -3.4; XiGFP reactiv: 0.0

How did CCc1ccc(OCC(=O)N2CCc3ccccc32)cc1 do in these assays?
Vif imaging: -7.2; MITF TRPM1 HTS: 61.5; Wnt bcat act: 28.2; esBAF inh: 47.1*; XiGFP reactiv: 0.2

Results for O=C(Nc1ccc(OC(F)F)c(Cl)c1)c1cccc(OC(F)F)c1 ?
Vif imaging: -11.4; MITF TRPM1 HTS: 88.0*; esBAF inh: 21.1

What do the screens show for `O=C(C[C@H]1C=C[C@H](NC(=O)NC2CCCCC2)[C@@H](CO)O1)NCc1ccc(F)cc1`?
esBAF inh: -0.1; XiGFP reactiv: 0.1

How did Oc1ccc(-c2csc(Nc3ccccn3)n2)cc1O do in these assays?
Vif imaging: 20.1; Wnt bcat act: 7.6; esBAF inh: 0.6; XiGFP reactiv: 0.6

Assay outcomes deposited in PubChem BioAssay by Broad Institute.
